This is a sample that favours compounds with a hit; in the whole collection about 2% have one here.
PABP FP inh: PABP poly(A) RNA binding inhibitors, primary screen, biochemical, fluorescence polarization, uHTS; 1% of 290,000 active; inhibition, % at 35 µM; Polyadenylate-binding protein 1 (Homo sapiens), P11940;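 further: calls also rest on retests at 20 µM and on dose response follow-up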
Target sequence (P11940 whole entry, looked up): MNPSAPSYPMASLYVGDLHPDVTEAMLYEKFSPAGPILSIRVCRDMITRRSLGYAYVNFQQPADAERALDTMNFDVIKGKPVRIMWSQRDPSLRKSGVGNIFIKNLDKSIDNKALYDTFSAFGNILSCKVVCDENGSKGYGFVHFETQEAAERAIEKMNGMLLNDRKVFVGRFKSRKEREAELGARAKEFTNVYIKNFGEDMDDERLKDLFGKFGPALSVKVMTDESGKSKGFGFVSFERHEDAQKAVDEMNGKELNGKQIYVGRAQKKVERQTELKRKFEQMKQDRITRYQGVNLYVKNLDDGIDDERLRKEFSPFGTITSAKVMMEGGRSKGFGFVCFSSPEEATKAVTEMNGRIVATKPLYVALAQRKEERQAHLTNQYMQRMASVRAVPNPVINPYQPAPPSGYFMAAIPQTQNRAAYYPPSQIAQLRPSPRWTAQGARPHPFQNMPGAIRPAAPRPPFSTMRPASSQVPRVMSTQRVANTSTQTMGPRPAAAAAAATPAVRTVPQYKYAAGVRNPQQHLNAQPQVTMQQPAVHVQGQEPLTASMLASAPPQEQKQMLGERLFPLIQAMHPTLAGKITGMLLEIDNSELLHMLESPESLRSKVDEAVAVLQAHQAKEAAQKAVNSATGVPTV
PABP1 MLLE inh: inhibitors of PABP1 MLLE–PAM2 peptide binding, primary screen, biochemical, fluorescence polarization, FITC-PAM2, GST-MLLE; Polyadenylate-binding protein 1 (Homo sapiens), P11940; inhibition, % at 20 µM; 0.36% of 360,000 active; AID 588489, 2011; in the data active means inhibition above about 35%, passing the limit was not always enough;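 further: plate controls were DMSO wells with GST-MLLE for no effect and wells lacking GST-MLLE protein for full effect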
FID counter: compounds displacing fluorescent DNA intercalator, primary screen, artefact control for HCV NS3 helicase inhibitor project, biochemical, FID fluorescence | DNA fluorescent intercalator displacement | inhibition, % at 7.9 µM | 0.17% of 290,000 active | AID 1845, 2009; in the data active means inhibition above about 37%;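 further: 0% = vehicle and 100% = reference compound; higher means more ethidium bromide displaced from hairpin DNA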
NS3 helicase inh: inhibitors of HCV NS3 helicase, primary screen, biochemical, Cy5 molecular beacon fluorescence | Hepatitis C virus NS3 helicase | inhibition, % at 10.9 µM | NS3 helicase DNA unwinding | 0.56% of 290,000 active;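 active means inhibition above the mean of all tested compounds plus 3 SD, set per campaign, cut at about 35% in these data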;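 further: 0% = DMSO wells and 100% = thioflavine S control wells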
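Test system: hepatitis C virus NS3 helicase domain fragment enzyme. Also added: annealed dual-labelled DNA beacon duplex, ATP-started. Timing: 60 min unwinding reaction at 25 °C after ATP addition. Technique: Cy5 fluorescence. Measure: % inhibition of unwinding.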
HCV core dimer: inhibitors of HCV core protein dimerization, primary screen, biochemical, TR-FRET, high-throughput; 0.33% of 300,000 active; TR-FRET GST/Flag-core106 dimerization, 1536-well; inhibition, % at 5 µM;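 active means inhibition above the mean of all tested compounds plus 3 SD, set per screening campaign, cut at about 45% in these data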
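Assay system – GST-tagged and Flag-tagged HCV core protein residues 1-106 · Quantity – core106 proteins, GST 13.5 nM and Flag 17 nM · Benchmarks – unlabelled core106 and no-GST-core106 wells · Read-out basis – percent inhibition of core106 dimerization signal · Detection – time-resolved FRET, ex 340 nm, em 617 and 671 nm · Schedule – 4 h at 22.5 °C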
eIF4H FP inh: human eIF4H binding inhibitors, primary screen, translation initiation inhibitor project, biochemical, uHTS, fluorescence polarization; Eukaryotic translation initiation factor 4H (Homo sapiens), Q15056; eIF4H fluorescence polarization binding assay; inhibition, % at 35 µM; 0.94% of 290,000 active;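 further: calls also rest on retests at 20 µM and on dose response follow-up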
An asterisk follows results filed as active; ? = inconclusive; . = no result shown; + = active, no number. Unless noted, how the calls were made is not given here.

SMILES	PABP FP inh	PABP1 MLLE inh	FID counter	NS3 helicase inh	HCV core dimer	eIF4H FP inh
O=C(Nc1ccc(NC(=O)C2CCCCC2)nc1)c1cccc(F)c1	2	-5	-14	7	.	3
O=C(O)CCN1C(=O)/C(=C/c2ccc(-c3nc4ccccc4s3)o2)SC1=S	?	-92	-1	18	4	?
Cc1cccc(C)c1NC(=O)CCc1nnc2ccc(N3CCCC3)nn12	1	-5	-30	0	-2	-9
C[C@@H]1CN([C@@H](C)CO)C(=O)c2cc(NC(=O)c3ccccc3)ccc2O[C@@H](C)CCCCO[C@@H]1CN(C)S(=O)(=O)c1ccc(F)cc1	.	-6	.	.	.	.
Cc1cccc(NC(=O)c2cccc(S(=O)(=O)N(C)C3CCCCC3)c2)n1	.	-19	.	.	.	.
COc1ccc(-c2oc3ccccc3c2C(=O)OCc2ccccc2)cc1	-2	-5	-5	-31	-5	-5
C#CCOCCOCCOCCNc1nc(N2CCN(C(=O)[C@H]([C@@H](C)CC)n3cc([C@@H](N)Cc4ccc(O)cc4)nn3)CC2)nc(N2CCN(C(=O)[C@H](CCCCN)n3cc([C@@H](N)CO)nn3)CC2)n1	44	.	58*	-70	-5	28
CNC(=O)c1nnsc1S(=O)(=O)c1ccc(Cl)cc1	11	32	7	-13	.	-2
O=C(NCc1ccccc1)c1cc(C2COCCN2S(=O)(=O)c2cccs2)on1 (stereo unspecified)	.	8	.	.	.	.
Clc1ccc(-c2nc(Cc3ccccc3Cl)no2)cc1	-5	2	-1	1	5	-5
COc1ccccc1/C=C1\SC(=S)N(CCC(=O)Nc2ccc(C(=O)O)c(O)c2)C1=O	15	-12	38*	3	9	-11
Cc1ccc(/C=C2\SC(=S)N(CC3CCCO3)C2=O)o1 (stereo unspecified)	8	-1	-12	23	-4	22
O=C(c1ccc(F)cc1)N1CCC(C(=O)N2CCN(S(=O)(=O)c3cccc(Cl)c3)CC2)CC1	.	2	.	.	-2	.
CCOC(=O)Cc1cc(=O)n2[nH]c(-c3ccc(Cl)cc3)cc2n1	6	5	-10	10	-2	19
CCOc1ccc(C(=O)N[C@H](C(=O)Nc2ccc(S(=O)(=O)Nc3nccs3)cc2)C(C)C)cc1	.	8	.	.	.	.
COc1ccc(C(C)(O)c2nc(-c3ccoc3)cs2)cc1 (stereo unspecified)	.	1	.	.	.	.
Cc1c(C(=O)OC2CCCC2)[nH]c2c1C(=O)CC(c1ccco1)C2 (stereo unspecified)	-4	-20	-15	18	17	28
Cc1nc(NC(=S)NC(=O)c2ccco2)sc1C(=O)N(C)C	4	41*	-18	9	-3	-4
CCN1C(=O)[C@H]2[C@@H](c3ccc(C)cc3)N[C@]3(CCCN(Cc4ccc(OC)cc4)C3=O)[C@H]2C1=O	.	-6	.	.	.	.
N#Cc1ccc(-c2nc3ccc(Cl)cn3c2Cc2ccccc2)cc1	.	-7	.	.	.	.
Brc1ccc(-c2nn3c(-c4ccco4)nnc3s2)o1	70*	18	-16	30	18	66*
CN(CCC(=O)c1ccccc1)CCC(=O)c1ccccc1	0	44*	1	-6	.	1
COc1cc(C(CC(=O)N2CCCC2)c2c(OC)cc(OC)c3ccc(=O)oc23)cc(OC)c1OC (stereo unspecified)	28	43*	.	.	4	52*
CCOC(=O)C1=CCN(S(C)(=O)=O)C1c1ccc(C)cc1 (stereo unspecified)	.	-12	.	.	.	.
COc1cc(OC)c([N+](=O)[O-])cc1/C=N/NC(=O)c1ccncc1	12*	22	-1	2	-8	59*
SMILES	PABP FP inh	PABP1 MLLE inh	FID counter	NS3 helicase inh	HCV core dimer	eIF4H FP inh
O=C1N=C(N2CCN(c3cccc4ccccc34)CC2)S/C1=C/c1cccs1	-2	5	-1	-6	67*	-3
Cc1cc(Cl)ccc1NC(=O)/N=C1/NC(=O)CS1	.	8	.	.	.	.
Cc1nc(NC(N)=S)sc1C(=O)Nc1ccccc1	-2	41*	1	5	9	1
CCc1ccccc1NC(=O)CNC(=O)CCC(=O)c1cc(C)sc1C	.	9	.	.	.	.
O=[N+]([O-])c1cc2c(cc1/C=N/n1c(-c3ccccc3)n[nH]c1=S)OCO2	25	-5	5	30	6	59*
Cc1c(OCC(=O)NC2CC(C)(C)NC(C)(C)C2)ccc2c3c(c(=O)oc12)CCC3	11	-11	39*	-2	-19	2
CCc1cc(C(=O)N=Nc2c(O)[nH]c3ccc([N+](=O)[O-])cc23)c2ccccc2n1	9	5	7	18	58*	10
Cc1cnc(CN(C)C(=O)C2CCC(=O)N(CCc3ccc(Cl)cc3)C2)[nH]1 (stereo unspecified)	.	-6	.	.	.	.
O=C(N/N=C/c1cn(Cc2ccccc2)c2ccccc12)c1cc(O)cc(O)c1	26	-5	-17	-5	.	62*
OC[C@H]1O[C@@H](n2cnc3c(Nc4ccccc4)ncnc32)[C@H](O)[C@@H]1O	116*	3	-2	-1	-7	+
COc1ccccc1N1CCN(S(=O)(=O)CCNC(=O)CC2CCCC2)CC1	.	1	.	.	.	.
Oc1ccc(C23CCCC2C2(CCCC2)c2ccc(O)cc2O3)c(O)c1 (stereo unspecified)	.	4	.	.	.	.
O=S(=O)(Nc1cc2nc3ccccc3nc2n1Cc1ccccc1)c1ccc(Cl)cc1	-2	33	-7	16	5	5
CCOc1ccc(N=C/C=C/c2ccccc2)c(O)c1	119*	-8	-8	1	1	?
Cc1ncc(C[n+]2csc(CCOC(=O)CC3C4CC5CC(C4)CC3C5)c2C)c(N)n1 (stereo unspecified)	51*	15	9	-26	-8	28
CN1C(=O)/C(=C/c2ccc(C(=O)Nc3ccc(O)cc3C(=O)O)cc2)SC1=S	29	5	39*	-10	17	-2
COc1ccc(Br)cc1C1NC(=O)c2c(sc3c2CCN(C)C3)N1 (stereo unspecified)	64*	-33	.	.	.	100*
O=c1[nH]c(=S)c2[nH]c(=S)n(-c3ccccc3)c2[nH]1	.	-2	.	.	.	.
Cc1cc(=O)[nH]c(SCn2nnc3ccccc3c2=O)n1	-5	43*	-5	7	-2	-11
CCN(CC)CCN1C(=O)c2cccc3cc(N)cc(c23)C1=O	115*	105	21	1	-9	91*

Bioassay records: PubChem BioAssay, several laboratories
